# Assay outcomes (PubChem)
# Most compounds without a hit are left out; they make up all but 2.7% or so of the library.
# RBBP9 inh: human RBBP9 hydrolase inhibition. recombinant RBBP9, FP-Rh probe fluorescence polarization. inhibition, % at 7.94 µM. 220,000 compounds, 0.2% hits. AID 1515. O75884;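 active = inhibition above the campaign mean of all tested compounds plus 3 SD, cut at about 14% in these data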;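 also: plate controls were DMSO wells with RBBP9 for no effect and wells lacking RBBP9 protein for full effect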
#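 Test system – recombinant human RBBP9 · Input – RBBP9 2.5 µM in dispensing solution, pre-mixing · Medium – Tris buffer pH 8.0, NaCl, Pluronic · Schedule – preincubation 30 min plus labeling 45 min at 25 °C · Measured by – fluorescence polarization · Measure – % inhibition · Controls – DMSO and no-protein wells · Replicates – one well per compound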
# pPAFAH FP inh: inhibitors of human plasma PAF acetylhydrolase (pPAFAH); inhibition, % at 3.39 µM; 330,000 compounds, 1.5% hits; Q13093; recombinant pPAFAH, FP-rhodamine probe fluorescence polarization; AID 463082;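 active = inhibition above the mean inhibition across the screen plus 3 SD, cut at about 25% in these data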;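 also: inhibitors block binding of the rhodamine activity-based probe so polarization drops; 0% = enzyme with DMSO and 100% = wells lacking pPAFAH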
# PAFAH1B2 FP inh: inhibitors of human PAFAH1B2; P68402; recombinant PAFAH1B2, FP-rhodamine activity probe, fluorescence polarization; inhibition, % at 3.39 µM; 340,000 compounds, 1.2% hits;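 active = inhibition above the mean of all tested compounds plus 3 SD, cut at about 24% in these data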;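 also: 0% = enzyme with DMSO and 100% = wells lacking PAFAH1B2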
# Target sequence (P68402 whole entry, looked up): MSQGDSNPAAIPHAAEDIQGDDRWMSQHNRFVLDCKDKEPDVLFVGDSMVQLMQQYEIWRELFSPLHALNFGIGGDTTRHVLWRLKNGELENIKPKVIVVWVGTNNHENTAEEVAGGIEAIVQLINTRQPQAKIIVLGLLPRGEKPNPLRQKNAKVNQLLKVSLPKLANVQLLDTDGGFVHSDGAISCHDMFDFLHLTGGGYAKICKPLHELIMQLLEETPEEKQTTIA
# PAFAH1B3 FP inh: inhibitors of human PAFAH1B3; inhibition, % at 3.39 µM; 340,000 compounds, 0.28% hits; recombinant PAFAH1B3, FP-rhodamine probe, fluorescence polarization;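 active = inhibition above the screen-wide average of all tested compounds plus 3 SD, cut at about 25% in these data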;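 also: 0% = enzyme with DMSO only and 100% = wells lacking PAFAH1B3 protein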
# Target sequence (Q15102 whole entry, looked up): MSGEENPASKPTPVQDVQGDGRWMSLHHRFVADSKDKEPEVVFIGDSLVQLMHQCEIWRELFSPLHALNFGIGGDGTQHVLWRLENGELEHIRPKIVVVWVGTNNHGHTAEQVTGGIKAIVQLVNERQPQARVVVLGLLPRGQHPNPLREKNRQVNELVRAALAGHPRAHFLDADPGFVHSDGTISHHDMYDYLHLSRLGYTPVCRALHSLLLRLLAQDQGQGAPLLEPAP
# PAFAH2 inh: inhibitors of human PAFAH2. 340,000 compounds, 0.99% hits. inhibition, % at 3.39 µM. AID 492956. Q99487. recombinant PAFAH2, FP-rhodamine activity probe, fluorescence polarization;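 active = inhibition above the mean over all tested compounds plus 3 SD, cut at about 30% in these data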;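 also: inhibitors block probe labeling of enzyme so polarization drops; 0% = enzyme with DMSO and 100% = wells lacking PAFAH2 protein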
# pPAFAH FP conf: confirmation of human plasma PAF acetylhydrolase (pPAFAH) inhibitors; shares compounds with pPAFAH FP inh; recombinant pPAFAH, FP-Rh probe fluorescence polarization; inhibition, % at 3.39 µM; 2,300 compounds, 72% hits;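 active = mean inhibition of the triplicate above the hit cutoff set for the earlier primary screen, cut at about 25% in these data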;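 also: 0% = enzyme with DMSO and 100% = wells lacking pPAFAH enzyme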
# * marks the source's active call; other numbers are inactive results; · = no result shown; ! = not confirmed by another sample.
SMILES,RBBP9 inh,pPAFAH FP inh,PAFAH1B2 FP inh,PAFAH1B3 FP inh,PAFAH2 inh,pPAFAH FP conf
COc1ccc(-c2nc(-c3ccccn3)ncc2S(C)(=O)=O)cc1,3,-1,-2,6,9,·
O=[N+]([O-])c1ccccc1NC(=S)N/N=C/c1ccc(O)c(O)c1,-15,59*,5,24,49*,64*
CCn1c2ccccc2c2cc(NC(=O)CN(C)CC(=O)Nc3ccc(N4CCOCC4)cc3)ccc21,-3,38*,5,4,1,39*
CC(C)(CC(=O)O)CC(=O)N1CCN(c2cc(C(F)(F)F)nc3ccccc23)CC1,·,0,-3,2,-11,·
CCNC(=S)NNC(=O)c1cc(-c2cccnc2)nc2ccccc12,-8,1,0,11,7,·
CC(/C=N/NC(=O)c1ccccc1F)=C\c1ccccc1,·,1,3,3,6,·
Oc1cccc(/C=N/Nc2cccc3cccnc23)c1,3,·,7,14,13,·
Cc1ccc(S(=O)(=O)N2CCN(C(=O)CCN3C(=O)c4ccccc4C3=O)CC2)cc1C,-5,0,3,3,-1,·
NNC(=S)Nc1cccc(-c2n[nH]c(=S)o2)c1,-10,39*,5,21,12,7
Cc1c(CCC(=O)O)c(=O)oc2c(C)c3occ(-c4ccc(Br)cc4)c3cc12,·,·,5,7,11,·
CCc1ccc(NC(=O)Nc2cc(C(=O)NCC3CCCO3)ccc2N2CC3CC(C2)c2cccc(=O)n2C3)cc1 (stereo not given),·,87*,0,6,18,94*
O=C1NC(=O)C(c2ccccc2[N+](=O)[O-])=C1Nc1ccc(O)c(Cl)c1,·,44*,0,8,12,6
O=C(O)CC(CCc1ccccc1)OC1OC(CO)C(O)C(O)C1O (stereo not given),·,74*,18,25,39*,34*
CC(=O)N1CCN(c2ccc(Nc3nc(C)nc4c3oc3ccccc34)cc2)CC1,·,40*,6,2,2,34*
CCOc1ccc(NC(=O)COC(=O)c2ccc3ncsc3c2)cc1OCC,·,·,-4,2,-1,·
CCn1ncc(CN2CCN(Cc3ccc(OC)c(C)c3C)C(CCO)C2)c1C (stereo not given),-1,1,3,0,2,·
CC(=O)CN1Cc2ccccc2/C1=N\C(=O)Nc1ccccc1,2,71*,-1,9,0,7
CC(c1ccco1)N(C(=O)c1ccccc1NS(=O)(=O)c1cccc([N+](=O)[O-])c1)c1ccccn1 (stereo not given),-6,4,6,3,3,·
COc1ccc(CNc2ncnc3c2[nH]c2cc(OC)c(OC)cc23)cc1,8,36*,11,19,12,22
O=C(N/N=C/c1cc(Br)cc([N+](=O)[O-])c1O)c1ccc(NC(=O)c2ccc(F)cc2)cc1,·,38*,8,12,13,55*
CC1CCN(S(=O)(=O)c2ccc3c(c2)N(CC(=O)NCCCN2CCCCC2)C(=O)CS3)CC1,·,4,4,-3,-4,·
COc1cc2nc(CN3CCOCC3)n(CC(=O)N3CCCCCC3)c(=O)c2cc1OC,-2,56*,2,3,2,5
O=C(NCc1ccccc1)c1ccc2c(=O)[nH]c3c(C(=O)NCC4CCCO4)sc(=S)n3c2c1 (stereo not given),4,63*,35*,34*,54*,81*
Cc1ccc(NC(=O)CCS(=O)(=O)c2ccccc2)cc1S(=O)(=O)N1CCCCCC1,·,·,1,7,-5,·
S=C(NCCc1ccccc1)NC1CCCCCC1,1,6,9,-1,6,·
SMILES,RBBP9 inh,pPAFAH FP inh,PAFAH1B2 FP inh,PAFAH1B3 FP inh,PAFAH2 inh,pPAFAH FP conf
COc1cccc2cc(C(=O)OCc3ccccc3)c(=O)oc12,·,-4,3,7,7,·
O=C(O)CN1C(=O)/C(=C\c2cc(Br)ccc2OCc2ccc(Cl)cc2Cl)SC1=S,·,52*,18,-1,33*,67*
COc1ccc(S(=O)(=O)Nc2c(C(=O)O)[nH]c3ccccc23)c(OC)c1,-5,51*,12,9,6,5
N#CCCN(NC1=NS(=O)(=O)c2ccccc21)C(=O)c1ccccc1Br,·,50*,6,3,-3,3
Nc1scc2c(C(=O)N/N=C/c3ccc(Cl)cc3)nn(-c3ccccc3)c(=O)c12,-7,35*,3,10,4,11
Cc1cc(=O)n2c3c(c4c(cc13)c(CN(C)C)cc(=O)n4C)OC2,·,·,6,12,6,·
C=CCOc1c(Br)cc(C2C3=C(CCCC3=O)N(C)C3=C2C(=O)CCC3)cc1OCC,0,39*,4,-2,9,5
CN(CC(=O)Nc1ccc(S(=O)(=O)N2CCOCC2)cc1)Cc1ccc(F)cc1,·,3,11,4,8,·
CCc1ccc[n+](-c2[nH]c(=O)sc2/C=N/N=C(\[O-])CCn2c3ccccc3c3ccccc32)c1,-4,10,2,1,8,·
Cc1ccc(NC(=O)COC(=O)c2ccc3c(c2)OCO3)c(C)c1,-10,6,6,4,26,·
O=C(/C=C/c1cccs1)c1cc(Br)ccc1OC(=O)N1CCOCC1,-9,64*,3,0,84*,61*
Cc1ccc(-c2ccnc3nc(-n4cccc4)nn23)o1,-2,2,4,-5,9,·
Cc1ccc(N2C(=O)CC(Cc3cc(C)cc(C)c3)C2=O)cc1 (stereo not given),-2,50*,3,0,-6,5
O=C(COC(=O)CNC(=O)c1ccc(Cl)cc1Cl)NC1CCCCCCC1,·,13,1,2,5,·
COc1ccc(NC2CCCN(C(=O)c3cc(C)nc4cc(F)ccc34)C2)cc1 (stereo not given),·,-4,-2,4,-6,·
O=C(CNC(=O)c1cc(Cl)cc([N+](=O)[O-])c1)OCC(=O)N1CCCCC1,·,2,4,2,-2,·
CCN(CC)c1ccc(/C=N/NC(=O)c2cccc(S(=O)(=O)Nc3ccccc3OC)c2)c(O)c1,-14,48*,15,18,9,65*
CC1=C(C(=O)Nc2ccc(C(=O)N3CCN(c4cccc(Cl)c4)CC3)cc2)SCCO1,·,42*,0,0,4,24
OC(CNCC1CCCO1)Cn1c2ccc(Cl)cc2c2cc(Cl)ccc21 (stereo not given),-8,41*,1,-6,-13,34*
CCc1ccc(NC(=O)C/C(C)=N/NC(=O)COc2ccc(C)cc2Br)cc1,·,-6,16,3,11,·
CCCC(=O)Nc1ccc2c(c1)nc(CCN1CCCCC1)n2C,-3,0,5,3,-4,·
Cc1ccc(S(=O)(=O)N2CC(O)CC2C(=O)OCC(=O)Nc2ccc([N+](=O)[O-])cc2C(F)(F)F)cc1C (stereo not given),·,1,3,1,0,·
O=C(O)CCNc1cc(N2CCN(C(=O)c3ccco3)CC2)c2noc3c2c1C(=O)c1ccccc1-3,·,74*,-2,-8,-16,45*
